Experiments:
Type in all cases: functional
[1] = test system: TK-10; experiment: Cytotoxicity against human TK10 cells after 2 days by sulforhodamine B assay; conditions: TK-10, 48 h
Outline: (§1)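 NCI DTP NCI60 multi-dose screen (59 human tumour lines available). Cells exposed to compound over a 5-log mol/L concentration range for 2 days, then fixed and stained with sulphorhodamine B, with optical density read. Growth inhibition calculated relative to time-zero cells and untreated cells, giving GI50 (half-maximal growth inhibition concentration). Average of two replicates.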

[2] = test system: RXF 393; experiment: Cytotoxicity against human RXF393 cells after 2 days by sulforhodamine B assay; conditions: RXF 393, 48 h
Outline: (§2)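 NCI60 multi-dose screen, 59 human tumour lines available. Cells exposed to compound across a 5-log mol/L concentration range for 2 days, then fixed and stained with sulphorhodamine B, optical density read. Growth inhibition calculated against time-zero control and untreated cells. GI50 derived from the dose series, average of two replicates.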

[3] = test system: A498; experiment: Cytotoxicity against human A498 cells after 2 days by sulforhodamine B assay; conditions: A498, 48 h; outline: as §2
[4] = test system: SK-OV-3; experiment: Cytotoxicity against human SKOV3 cells after 2 days by sulforhodamine B assay; conditions: SK-OV-3, 48 h; outline: as §2
[5] = test system: OVCAR-8; experiment: Cytotoxicity against human OVCAR8 cells after 2 days by sulforhodamine B assay; conditions: OVCAR-8, 48 h; outline: as §2
[6] = test system: OVCAR-5; experiment: Cytotoxicity against human OVCAR5 cells after 2 days by sulforhodamine B assay; conditions: OVCAR-5, 48 h; outline: as §2
[7] = test system: OVCAR-3; experiment: Cytotoxicity against human OVCAR3 cells after 2 days by sulforhodamine B assay; conditions: OVCAR-3, 48 h; outline: as §2
[8] = test system: IGROV-1; experiment: Cytotoxicity against human IGROV1 cells after 2 days by sulforhodamine B assay; conditions: IGROV-1, 48 h; outline: as §2
[9] = test system: SK-MEL-5; experiment: Cytotoxicity against human SK-MEL-5 cells after 2 days by sulforhodamine B assay; conditions: SK-MEL-5, 48 h; outline: as §2
[10] = test system: MDA-MB-435; experiment: Cytotoxicity against human MDA-MB-435 cells after 2 days by sulforhodamine B assay; conditions: MDA-MB-435, 48 h; outline: as §2
[11] = test system: SK-MEL-2; experiment: Cytotoxicity against human SK-MEL-2 cells after 2 days by sulforhodamine B assay; conditions: SK-MEL-2, 48 h; outline: as §2
[12] = test system: M14; experiment: Cytotoxicity against human M14 cells after 2 days by sulforhodamine B assay; conditions: M14, 48 h; outline: as §2
[13] = test system: LOX IMVI; experiment: Cytotoxicity against human LOXIMVI cells after 2 days by sulforhodamine B assay; conditions: 48 h; outline: as §2
[14] = test system: U-251; experiment: Cytotoxicity against human U251 cells after 2 days by sulforhodamine B assay; conditions: U-251, 48 h; outline: as §1
[15] = test system: SF-539; experiment: Cytotoxicity against human SF539 cells after 2 days by sulforhodamine B assay; conditions: SF-539, 48 h; outline: as §2
[16] = test system: SNB-19; experiment: Cytotoxicity against human SNB19 cells after 2 days by sulforhodamine B assay; conditions: SNB-19, 48 h; outline: as §1
[17] = test system: SF-268; experiment: Cytotoxicity against human SF268 cells after 2 days by sulforhodamine B assay; conditions: SF-268, 48 h; outline: as §2
[18] = test system: SW-620; experiment: Cytotoxicity against human SW620 cells after 2 days by sulforhodamine B assay; conditions: SW-620, 48 h; outline: as §1
[19] = test system: KM12; experiment: Cytotoxicity against human KM12 cells after 2 days by sulforhodamine B assay; conditions: KM12, 48 h; outline: as §2
[20] = test system: NCI-H522; experiment: Cytotoxicity against human NCI-H522 cells after 2 days by sulforhodamine B assay; conditions: NCI-H522, 48 h; outline: as §2
[21] = test system: HOP-92; experiment: Cytotoxicity against human HOP92 cells after 2 days by sulforhodamine B assay; conditions: HOP-92, 48 h; outline: as §2
[22] = test system: NCI-H23; experiment: Cytotoxicity against human NCI-H23 cells after 2 days by sulforhodamine B assay; conditions: NCI-H23, 48 h; outline: as §2
[23] = test system: HOP-62; experiment: Cytotoxicity against human HOP62 cells after 2 days by sulforhodamine B assay; conditions: HOP-62, 48 h; outline: as §2
[24] = test system: RPMI-8226; experiment: Cytotoxicity against human RPMI8226 cells after 2 days by sulforhodamine B assay; conditions: RPMI-8226, 48 h; outline: as §2
[25] = test system: K562; experiment: Cytotoxicity against human K562 cells after 2 days by sulforhodamine B assay; conditions: K562, 48 h; outline: as §2
[26] = test system: HL-60(TB); experiment: Cytotoxicity against human HL-60(TB) cells after 2 days by sulforhodamine B assay; conditions: HL-60, 48 h
Outline: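 NCI60 multi-dose screen: cells exposed to compound over a 5-log mol/L concentration range for 2 days, then fixed and stained with sulphorhodamine B and optical density read. Growth inhibition calculated relative to time-zero control and untreated cells; GI50 reported as average of two replicates.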

[27] = test system: MDA-MB-468; experiment: Cytotoxicity against human MDA-MB-468 cells after 2 days by sulforhodamine B assay; conditions: MDA-MB-468, 48 h; outline: as §2
[28] = test system: T47D; experiment: Cytotoxicity against human T47D cells after 2 days by sulforhodamine B assay; conditions: 48 h; outline: as §1
[29] = test system: BT-549; experiment: Cytotoxicity against human BT549 cells after 2 days by sulforhodamine B assay; conditions: BT-549, 48 h; outline: as §2
[30] = read-out: LC50 (the source's name)

COc1cc(-c2ccc[nH]2)[nH]c1/C=C1\N=C(C)C(C(=O)CCC(=O)Oc2ccc3c(c2)CC[C@@H]2[C@@H]3CC[C@]3(C)C(=O)CC[C@@H]23)=C1C
GI50 [1]: 27.8 µM | LC50 [1]: > 100 µM | TGI [1]: > 100 µM | GI50 [2]: 11.7 µM | LC50 (concentration killing 50% of cells) [2]: > 100 µM | TGI [2]: > 100 µM | GI50 [3]: 8.49 µM | LC50 [3]: > 100 µM | TGI [3]: 59.1 µM | GI50 [4]: > 100 µM | LC50 (concentration killing 50% of starting cells) [4]: > 100 µM | TGI [4]: > 100 µM | GI50 [5]: 8.36 µM | LC50 [5]: > 100 µM | TGI [5]: > 100 µM | GI50 [6]: 9.64 µM | LC50 [6]: > 100 µM | TGI [6]: > 100 µM | GI50 [7]: 17.6 µM | LC50 [7]: > 100 µM | TGI [7]: > 100 µM | GI50 [8]: 8.4 µM | LC50 [8]: > 100 µM | TGI [8]: > 100 µM | GI50 [9]: 3.5 µM | LC50 (concentration killing 50% of cells) [9]: 68.8 µM | TGI [9]: 19.6 µM | GI50 [10]: 7.68 µM | TGI [10]: > 100 µM | CC50 [10, 30]: > 100 µM | GI50 [11]: 15.6 µM | LC50 [11]: > 100 µM | TGI [11]: 58.8 µM | GI50 [12]: 12.4 µM | TGI [12]: 33.4 µM | CC50 [12, 30]: 91.2 µM | GI50 [13]: 1170 nM | LC50 [13]: 21.2 µM | TGI [13]: 3.56 µM | GI50 [14]: 3.41 µM | LC50 [14]: > 100 µM | TGI [14]: > 100 µM | GI50 [15]: 15.5 µM | LC50 [15]: > 100 µM | TGI [15]: > 100 µM | GI50 [16]: 18.4 µM | TGI [16]: > 100 µM | CC50 [16, 30]: > 100 µM | GI50 [17]: 5.62 µM | LC50 (concentration killing 50% of cells) [17]: > 100 µM | TGI [17]: > 100 µM | GI50 [18]: 770 nM | LC50 (concentration killing 50% of cells) [18]: > 100 µM | TGI [18]: > 100 µM | GI50 [19]: 6.25 µM | LC50 [19]: > 100 µM | TGI [19]: > 100 µM | GI50 [20]: 4.68 µM | LC50 [20]: > 100 µM | TGI [20]: 60.1 µM | GI50 [21]: 2230 nM | TGI [21]: 19.4 µM | CC50 [21, 30]: > 100 µM | GI50 [22]: 9.8 µM | LC50 (concentration killing 50% of cells) [22]: > 100 µM | TGI [22]: > 100 µM | GI50 [23]: 18.3 µM | TGI [23]: 65.9 µM | CC50 [23, 30]: > 100 µM | GI50 [24]: 6.86 µM | LC50 (concentration killing 50% of cells present at time zero) [24]: > 100 µM | TGI [24]: > 100 µM | GI50 [25]: 4.23 µM | LC50 (concentration killing 50% of cells) [25]: > 100 µM | TGI [25]: > 100 µM | GI50 [26]: 55.8 µM | TGI [26]: > 100 µM | CC50 [26, 30]: > 100 µM | GI50 [27]: 17 µM | LC50 [27]: > 100 µM | TGI [27]: > 100 µM | GI50 [28]: 15.4 µM | LC50 (concentration killing 50% of cells) [28]: > 100 µM | TGI [28]: > 100 µM | GI50 [29]: 15.6 µM | LC50 (concentration killing 50% of cells present at time zero) [29]: > 100 µM | TGI [29]: > 100 µM

— ChEMBL document CHEMBL2417509, “Synthesis and biological evaluation of prodigiosene conjugates of porphyrin, estrone and 4-hydroxytamoxifen” (2013)
